# Test results reported in ChEMBL document CHEMBL4011658 (J Med Chem, 2017).
# The source made the active and inactive calls. The calls are words filed in the database; no cut-off is given here. Residues, ends and D or L forms follow the SMILES beside them. *: point of attachment. Boc = CC(C)(C)OC(=O)*; NHBn = c1ccc(CN*)cc1
# Key:
# SK-MEL = assay: Cytotoxicity against human SK-MEL cells assessed as reduction in cell viability after 48 hrs by neutral red uptake assay; type: cell-based
# Summary of the method: (§1)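 Cells seeded at 25 000 per well and grown 24 h to confluence, then exposed to peptides up to 10 μg/mL for 48 h; viability by modified neutral red uptake; doxorubicin positive control, DMSO negative control.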
# Candida = assay: Antifungal activity against Candida; type: functional
# [1] = Selectivity index, ratio of cytotoxicity against human SK-MEL cells to IC50 for Cryptococcus neoformans ATCC 90113; type: toxicity, cell-based; settings: read-out: Selectivity Index
# SK-OV-3 = assay: Cytotoxicity against human SKOV3 cells assessed as reduction in cell viability after 48 hrs by neutral red uptake assay; type: cell-based; settings: sk-ov-3, 48 h; summary of the method: as §1
# Aspergillus = assay: Antifungal activity against Aspergillus; type: functional
# [2] = Selectivity index, ratio of cytotoxicity against human BT549 cells to IC50 for Cryptococcus neoformans ATCC 90113; type: toxicity, cell-based; settings: read-out: Selectivity Index
# Cryptococcus neoformans = assay: Antifungal activity against Cryptococcus neoformans ATCC 90113 after 70 to 74 hrs by alamar blue dye based CLSI method; type: functional
# BT-549 = assay: Cytotoxicity against human BT549 cells assessed as reduction in cell viability after 48 hrs by neutral red uptake assay; type: cell-based; settings: bt-549, 48 h; summary of the method: as §1
# [3] = Selectivity index, ratio of cytotoxicity against African green monkey VERO cells to IC50 for Cryptococcus neoformans ATCC 90113; type: toxicity, cell-based; settings: read-out: Selectivity Index
# [4] = Selectivity index, ratio of cytotoxicity against pig LLC-PK1 cells to IC50 for Cryptococcus neoformans ATCC 90113; type: toxicity, cell-based; settings: read-out: Selectivity Index
# [5] = Selectivity index, ratio of cytotoxicity against human SKOV3 cells to IC50 for Cryptococcus neoformans ATCC 90113; type: toxicity, cell-based; settings: read-out: Selectivity Index
# Escherichia coli = assay: Antibacterial activity against Escherichia coli ATCC 35218 after 16 to 20 hrs by alamar blue dye based CLSI method; type: functional
# LLC-PK1 = assay: Cytotoxicity against pig LLC-PK1 cells assessed as reduction in cell viability after 48 hrs by neutral red uptake assay; type: cell-based, Sus scrofa; settings: llc-pk1, 48 h; summary of the method: as §1
# Vero = assay: Cytotoxicity against African green monkey Vero cells assessed as reduction in cell viability after 48 hrs by neutral red uptake assay; type: cell-based; settings: chlorocebus sabaeus; summary of the method: as §1
Compound,MIC (Cryptococcus neoformans),Activity (SK-MEL),Activity (Candida),selectivity ratio [1],Activity (SK-OV-3),Activity (Aspergillus),selectivity ratio [2],IC50 (Cryptococcus neoformans),MFC (Cryptococcus neoformans),Activity (BT-549),selectivity ratio [3],selectivity ratio [4],selectivity ratio [5],Activity (Escherichia coli),Activity (LLC-PK1),Activity (Vero)
N[C@@H](Cc1c[nH]c(-c2ccc(-c3ccccc3)cc2)n1)C(=O)N[C@@H](Cc1c[nH]c2ccccc12)C(=O)N[C@@H](Cc1c[nH]c(-c2ccc(-c3ccccc3)cc2)n1)C(=O)NCc1ccccc1,2.5 µg/mL,> 10 µg/mL,inactive,> 7.1,> 10 µg/mL,inactive,> 7.1,1.4 µg/mL,2.5 µg/mL,> 10 µg/mL,> 7.1,> 7.1,> 7.1,inactive,> 10 µg/mL,> 10 µg/mL
COC(=O)[C@H](Cc1c[nH]cn1)NC(=O)[C@H](Cc1c[nH]c2ccccc12)NC(=O)[C@@H](N)Cc1c[nH]cn1 (H-His-Trp-His-OMe),20 µg/mL,> 10 µg/mL,inactive,> 1,> 10 µg/mL,inactive,> 1,9.81 µg/mL,20 µg/mL,> 10 µg/mL,> 1,> 1,> 1,inactive,> 10 µg/mL,> 10 µg/mL
COC(=O)[C@H](Cc1c[nH]c(-c2ccccc2)n1)NC(=O)[C@H](Cc1c[nH]c2ccccc12)NC(=O)[C@@H](N)Cc1c[nH]c(-c2ccccc2)n1,10 µg/mL,> 10 µg/mL,inactive,> 2.7,> 10 µg/mL,inactive,> 2.7,3.71 µg/mL,10 µg/mL,> 10 µg/mL,> 2.7,> 2.7,> 2.7,inactive,> 10 µg/mL,> 10 µg/mL

# Second part, led by results:
MIC (Cryptococcus neoformans),Compound,Activity (SK-MEL),Activity (Candida),selectivity ratio [1],Activity (SK-OV-3),Activity (Aspergillus),selectivity ratio [2],IC50 (Cryptococcus neoformans),MFC (Cryptococcus neoformans),Activity (BT-549),selectivity ratio [3],selectivity ratio [4],selectivity ratio [5],Activity (Escherichia coli),Activity (LLC-PK1),Activity (Vero)
10 µg/mL,N[C@@H](Cc1cnc[nH]1)C(=O)N[C@@H](Cc1c[nH]c2ccccc12)C(=O)N[C@@H](Cc1cnc[nH]1)C(=O)NCc1ccccc1 (H-His-Trp-His-NHBn),> 10 µg/mL,inactive,> 1.2,> 10 µg/mL,inactive,> 1.2,,10 µg/mL,> 10 µg/mL,> 1.2,> 1.2,> 1.2,inactive,> 10 µg/mL,> 10 µg/mL
1.25 µg/mL,CC(C)(C)OC(=O)N[C@@H](Cc1cnc[nH]1)C(=O)N[C@@H](Cc1c[nH]c2ccccc12)C(=O)N[C@@H](Cc1cnc[nH]1)C(=O)NCc1ccccc1 (Boc-His-Trp-His-NHBn),> 10 µg/mL,inactive,> 12.5,> 10 µg/mL,inactive,> 12.5,,1.25 µg/mL,> 10 µg/mL,> 12.5,> 12.5,> 12.5,inactive,> 10 µg/mL,> 10 µg/mL
> 20 µg/mL,COc1ccc(-c2nc(C[C@H](NC(=O)[C@H](Cc3c[nH]c4ccccc34)NC(=O)[C@@H](N)Cc3c[nH]c(-c4ccc(OC)cc4)n3)C(=O)NCc3ccccc3)c[nH]2)cc1,> 10 µg/mL,inactive,> 1.4,> 10 µg/mL,inactive,> 1.4,7.2 µg/mL,> 20 µg/mL,> 10 µg/mL,> 1.4,> 1.4,> 1.4,inactive,> 10 µg/mL,> 10 µg/mL
